Broadly, the MIC is the lowest concentration found to suppress growth. In general, HC50 refers to the concentration that lyses half of the red blood cells. A higher HC50 goes with less damage to red cells.

Activity calls are given as the source filed them. The rule behind the calls is not given here.

This note sets out measurements from ChEMBL document CHEMBL3779860, “A Designed Tryptophan- and Lysine/Arginine-Rich Antimicrobial Peptide with Therapeutic Potential for Clinical Antibiotic-Resistant Candida albicans Vaginitis” (J Med Chem, 2016).

Series [1] concerns Candida albicans. The series is described as follows: Antimicrobial activity against antibiotic resistant Candida albicans clinical isolate 08030809 in mouse vaginitis model assessed as decrease in colony count in lavage liquid of vagina at 50 ug administered as intravaginal instillation measured on day 6. It is filed as functional.
The test system of series [2] is Candida albicans. The experiment in a line: Antimicrobial activity against antibiotic resistant Candida albicans clinical isolate 08022710 after 16 hrs by broth dilution method. In kind it is functional. Conditions: isolate 08022710, 16 h. In outline: (§1)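 Broth microdilution in Sabouraud liquid medium. Samples are stocks in 0.9% NaCl, 10 µL added to 90 µL broth plus 100 µL of 2 × 10^5 CFU/mL yeast suspension. Incubated 16 h at 28°C, growth read by A600. MIC is the lowest concentration completely inhibiting growth; mean of three independent experiments.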
Background: Dilution methods test growth across graded concentrations, often in twofold steps.

For series [3], the system named is Mus musculus. The experiment in a line: Antiinflammatory activity in antibiotic resistant Candida albicans clinical isolate 08030809 induced mouse vaginitis model assessed as microabscess number in vaginal tissue at 20 ug administered as intravaginal instillation measured after 16 days by hematoxylin-eosin staining based microscopic method (reference value: 61). It is filed as functional, Vagina. The method, boiled down: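 Mice given weekly subcutaneous estradiol valerate (0.5 mg in 0.1 mL vegetable oil) 72 h before infection. Infected intravaginally with 20 µL of 10^7 CFU/mL C. albicans 08030809. Intravaginal instillation of 20 µL daily for 16 days. Vaginal canals excised after lavage, formalin-fixed, paraffin-embedded, HE-stained. Microabscesses counted per high-power field over 6 fields per section, three independent experiments.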

The test system of series [4] is Candida albicans. The series is described as follows: Antimicrobial activity against antibiotic resistant Candida albicans clinical isolate 08032815 compound treated in PBS solution measured after 36 hrs by disc diffusion method. In kind it is functional. Conditions: isolate 08032815, 36 h. In outline: (§2)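 Salt-tolerance test: peptide at 2 mg/mL was prepared in sterile ddH2O, in 150 mM NaCl, or in PBS (150 mM NaCl, 2.7 mM KCl, 1.5 mM KH2PO4, 8 mM K2HPO4, pH 7.2). Anti-C. albicans activity was then assessed by inhibition zone on Sabouraud medium with 0.7% agar.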
Background: A growth-free zone around the sample is the usual read-out of agar diffusion tests.

Series [5] is described as follows: Hemolytic activity in human RBC after 30 mins. In kind it is ADME, cell-based, Erythrocyte. In outline:
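Serial dilutions were incubated with human erythrocytes for 30 min at 37°C. Supernatant absorbance was read at 540 nm after centrifugation. Hemolysis is expressed as % of the 1% Triton X-100 lysis value, pooled from three independent experiments. The highest concentration tested was 320 µg/mL.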

The test system of series [6] is Candida albicans. The series is described as follows: Antimicrobial activity against antibiotic resistant Candida albicans clinical isolate 08032710 compound treated in NaCl solution measured after 36 hrs by disc diffusion method. In kind it is functional. Conditions: isolate 08032710, 36 h. In outline: as §2
Series [7] has as its system Candida albicans. The series is described as follows: Antimicrobial activity against antibiotic resistant Candida albicans clinical isolate 08030809 in mouse vaginitis model assessed as decrease in colony count in lavage liquid of vagina administered as intravaginal instillation measured on day 1, 6, 11, 16. It is filed as functional, organism-based.
In the next series the test system is Staphylococcus aureus. The series is described as follows: Antimicrobial activity against Staphylococcus aureus ATCC 2592 assessed as inhibition of […] growth after 16 hrs by broth dilution method. In kind it is functional. Conditions: ATCC 2592, 16 h. The method, boiled down: (§3)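 Broth dilution in LB broth; 100 µL of 2 × 10^5 CFU/mL bacterial suspension plus 10 µL sample (stock series in 0.9% NaCl) in 90 µL broth, 37°C for 16 h. Growth read as A600; MIC is the lowest concentration completely inhibiting growth. Mean of three independent experiments run in duplicate.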

The test system of series [8] is Candida albicans. The series is described as follows: Antimicrobial activity against antibiotic resistant Candida albicans clinical isolate 08030809 assessed as clone count at 5 times MIC after 24 hrs by colony counting assay (Rvb > 10^5 CFU). In kind it is functional.
In series [9] the test system is Candida albicans. The experiment in a line: Antimicrobial activity against antibiotic resistant Candida albicans clinical isolate 08022821 after 16 hrs by broth dilution method. It is filed as functional. Conditions: isolate 08022821, 16 h. In outline:
as §1

In series [10] the test system is Candida albicans. The experiment in a line: Antimicrobial activity against antibiotic resistant Candida albicans clinical isolate 08030809 assessed as clone count at 5 times MIC after 3 hrs by colony counting assay (reference value: 3687 +/- 543 CFU). It is filed as functional.
The subject of series [11] is Candida albicans. The experiment in a line: Antimicrobial activity against antibiotic resistant Candida albicans clinical isolate 08030809 after 16 hrs by broth dilution method. It is filed as functional. Conditions: isolate 08030809, 16 h. In outline: as §1
Series [12] deals with Mus musculus. The series is described as follows: Antiinflammatory activity in antibiotic resistant Candida albicans clinical isolate 08030809 induced mouse vaginitis model assessed as reduction in TNF-alpha secretion in vaginal tissue administered as intravaginal instillation measured on day 10 by ELISA. It is filed as functional, organism-based. Conditions: Vagina. The method, boiled down:
(§4)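 Same estradiol-primed mouse model, infected intravaginally with C. albicans 08030809 and treated by intravaginal instillation (20 µL/mouse). Vaginal canals excised on day 10 of treatment and homogenised in 0.9% NaCl. Supernatant taken after 2,000 g for 15 min. TNF-α, IL-6, IL-1β and IL-10 measured by ELISA. Mean ± SE of three independent experiments; unpaired t-test versus vehicle.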
(In general: In an ELISA, binding on a coated surface is turned into a signal by an enzyme label.)

Series [13] concerns Mus musculus. The experiment in a line: Antiinflammatory activity in antibiotic resistant Candida albicans clinical isolate 08030809 induced mouse vaginitis model assessed as reduction in TNF-alpha secretion in vaginal tissue at 50 ug administered as intravaginal instillation measured on day 10 by ELISA. It is filed as functional, Vagina. In outline:
as §4

For series [14], the system named is Candida albicans. The experiment in a line: Antimicrobial activity against antibiotic resistant Candida albicans clinical isolate 08030809 compound treated in double distilled water measured after 36 hrs by disc diffusion method. In kind it is functional. Conditions: isolate 08030809, 36 h. In outline:
as §2

Series [15] relates to Candida albicans. The series is described as follows: Antimicrobial activity against antibiotic resistant Candida albicans clinical isolate 08032821 compound treated in PBS solution measured after 36 hrs by disc diffusion method. It is filed as functional. Conditions: isolate 08032821, 36 h. In outline:
as §2

The subject of series [16] is Candida albicans. The experiment in a line: Antimicrobial activity against antibiotic resistant Candida albicans clinical isolate 08030809 in mouse vaginitis model assessed as decrease in colony count in lavage liquid of vagina at 50 ug administered as intravaginal instillation measured on day 16. In kind it is functional.
Series [17] has as its system Mus musculus. The experiment in a line: Antiinflammatory activity in antibiotic resistant Candida albicans clinical isolate 08030809 induced mouse vaginitis model assessed as reduction in IL-10 secretion in vaginal tissue at 20 ug administered as intravaginal instillation measured on day 10 by ELISA. In kind it is functional, Vagina. The method, boiled down: as §4

A further series relates to Escherichia coli. The series is described as follows: Antimicrobial activity against Escherichia coli ATCC 25922 assessed as inhibition of […] growth after 16 hrs by broth dilution method. Conditions: ATCC 25922, 16 h. It is filed as functional. In outline:
as §3

Series [18] relates to Candida albicans. The series is described as follows: Antimicrobial activity against antibiotic resistant Candida albicans after 6 hrs by disc diffusion method in presence of human plasma. It is filed as functional, organism-based. The method, boiled down:
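Peptide mixed with human plasma (final concentration 100 µM) at 37°C for up to 24 h. 10 µL aliquots were applied to C. albicans in Sabouraud medium with 0.7% agar. Inhibition zone diameters were read after 36 h.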

The subject of series [19] is Candida albicans. The experiment in a line: Antimicrobial activity against antibiotic resistant Candida albicans clinical isolate 08030809 in mouse vaginitis model assessed as decrease in colony count in lavage liquid of vagina at 50 ug measured on day 1. In kind it is functional.
For series [20], the system named is Candida albicans. The series is described as follows: Antimicrobial activity against antibiotic resistant Candida albicans clinical isolate 08032821 compound treated in NaCl solution measured after 36 hrs by disc diffusion method. In kind it is functional. Conditions: isolate 08032821, 36 h. The method, boiled down: as §2

Regarding H-VKRWKKWRWKWKKWV-NH2, the “inhibition (INH)” value in the series with Candida albicans [1] stood at 48%; in the series on Mus musculus [13] it was 53%; in the series with Candida albicans [16], 83%; in the series on Mus musculus [17] it was 39%; with Candida albicans [19], 28%. The MIC was 4.69 µg/mL against Candida albicans [2]; 2.79 µg/mL in the series with Candida albicans [4]; 2.79 µg/mL with Candida albicans [6]; 1.17 µg/mL in the series with Staphylococcus aureus; 3.13 µg/mL with Candida albicans [9]; 1.4 µg/mL against Candida albicans [11]. For the same substance, the MIC was found to be 1.4 µg/mL against Candida albicans [14], 2.65 µg/mL in the series on Candida albicans [15], 9.38 µg/mL in the series with Escherichia coli and 2.65 µg/mL against Candida albicans [20]. For the same substance, the Activity with Mus musculus [3] was under 3; in the series on Candida albicans [8], 0 CFU; in the series with Candida albicans [10], 0 CFU; in the series on Mus musculus [12] it was “Dose-dependent effect”. Also, the HC10 in [5] (erythrocyte, 0.5 h) was over 320 µg/mL. Moreover, the concentration for 50% haemolysis (HC50) at 0.5 h in series [5] (red blood cells) was over 320 µg/mL. In addition, the inhibition entry with Candida albicans [7] was “Dose-dependent effect”. The result in the series on Candida albicans [18] was Active.
